Source: PubChem (Sanford-Burnham Center for Chemical Genomics)
Not all results are given here.
Apaf-1 act = activators of human Apaf-1 apoptosome. O14727. Apaf-1 apoptosome caspase-3 activation, DEVD-Rh110 fluorescence; stronger effect = lower value. activity change, negative = activation, % at 20 µM. 330,000 compounds, 0.31% hits. AID 489031;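 active = activity change at or below -40% at 20 µM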
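Material: biochemical Apaf-1 apoptosome reconstitution; Medium: 20 mM HEPES buffer, pH 7.5, containing CHAPS and BSA; Reagent: dATP, cytochrome c, and (Z-DEVD)2-Rh110 caspase-3 substrate; Times: 30 min preincubation, 50 min reaction, room temperature; Signal: Rh110 fluorescence, excitation 480 nm, emission 540 nm; Measure: Caspase-3 activity via Apaf-1.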
Rh110 interf act = counter-screen for Apaf-1 activators: fluorescence interference | shares compounds with Apaf-1 act | Rh110 fluorescence interference, quenched caspase reaction, Ex480/Em540 | fluorescence interference (activity change), % at 20 µM, hits read low | 980 tested, under 10 active;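 active = mean activity change at or below -40% when tested at 20 µM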
Apaf-1 act conf = confirmation of human Apaf-1 activators; AID 504617; reconstituted apoptosome caspase-3 activity, DEVD-Rh110 fluorescence; stronger effect = lower value; shares compounds with Apaf-1 act; 980 compounds, 5% hits; activity change, negative = activation, % at 20 µM;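 active = mean activity change at or below -40%, meaning activation of 40% or more, at 20 µM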
* marks the source's active call; other numbers are inactive results.

How did CCN1/C(=C/c2ccc3ccccc3[n+]2CC)C=Cc2ccccc21 do in these assays?
Apaf-1 act: 40.7

How did CC(=O)Nc1cccc(C(=O)NC(C)c2ccc(-n3ccnc3)cc2)c1 (stereo unspecified) do in these assays?
Apaf-1 act: 40.7

Results for Cc1ccc(N/N=C2\CC(=O)c3ccccc32)cc1Cl ?
Apaf-1 act: 76.5

What do the screens show for `CC(OC(=O)c1cc(O)c2ccccc2c1O)C(=O)Nc1ccc(C(N)=O)cc1` (stereo unspecified)?
Apaf-1 act: 48.9

Results for CC(=O)c1ccc(N2CCN(S(=O)(=O)c3ccc4c5c3CC(=O)N5CC(C)S4)CC2)cc1 (stereo unspecified) ?
Apaf-1 act: 55.7

Results for CN(C)CCN(C(=O)c1ccc2c(c1)CCCC2)c1nc2cc3c(cc2s1)OCCO3 ?
Apaf-1 act: 43.6

How did CC(=O)c1cccc(N(CC(=O)Nc2ccccc2C(=O)N2CCCC2)S(C)(=O)=O)c1 do in these assays?
Apaf-1 act: -322.7*

Results for CCN1CCN(C(=O)CN(c2cc(OC)ccc2OC)S(C)(=O)=O)CC1 ?
Apaf-1 act: -190.5*; Rh110 interf act: 2.9; Apaf-1 act conf: 13.3

Results for COCCNc1nc(C)cc(-c2cc(C(=O)Nc3ccccc3)on2)n1 ?
Apaf-1 act: -52.8*; Rh110 interf act: 3.1; Apaf-1 act conf: 11.8

Results for CC(OC(=O)c1nn(C)c(=O)c2ccccc12)C(=O)NC1CCCCC1C (stereo unspecified) ?
Apaf-1 act: -49.7*; Rh110 interf act: -2.6; Apaf-1 act conf: 9.7

What do the screens show for `CC(=O)N(/N=C1\Sc2ccccc2C1=O)c1ccccc1C`?
Apaf-1 act: 89.8

Results for C#CCOCCOCCOCCNc1nc(N2CCN(C(=O)CCCCCCCCCCNC(=O)[C@H]([C@@H](C)CC)n3cc(CCCCCN)nn3)CC2)nc(N2CCN(C(=O)CCCCCCCCCCNC(=O)[C@@H]([C@H](C)CC)n3cc(CCCCCN)nn3)CC2)n1 ?
Apaf-1 act: 78.1

What do the screens show for `COc1ccc(C2C(C(=O)c3ccco3)=C(O)C(=O)N2CCCn2ccnc2)c(OC)c1` (stereo unspecified)?
Apaf-1 act: 57.2

Results for O=C(CC1Nc2cccc3cccc(c23)NC1=O)Nc1ccc(F)cc1 (stereo unspecified) ?
Apaf-1 act: 95.6

Results for O=C(NNc1ccccc1C(F)(F)F)c1cccs1 ?
Apaf-1 act: -107.0*; Rh110 interf act: 4.1; Apaf-1 act conf: 7.8

How did COc1ccc(CCN(C)C(=O)c2cccc(S(=O)(=O)NCc3ccccc3)c2)cc1OC do in these assays?
Apaf-1 act: 56.7

Results for COc1ccc(CCNC(=O)c2ccc3nc(-c4ccco4)c(-c4ccco4)nc3c2)cc1OC ?
Apaf-1 act: 55.5

How did CCCCCCCCCCn1c2c(c(=N)c3c1CCC3)CCC2 do in these assays?
Apaf-1 act: 73.9

How did COc1ccc(NC(=S)Nc2cccc3cnccc23)cc1 do in these assays?
Apaf-1 act: 95.4

How did CCCCCCCCCCOC(=O)Cn1c(COc2ccccc2C)[n+](C)c2ccccc21 do in these assays?
Apaf-1 act: 80.8

What do the screens show for `CCOC(=O)c1cnc(-n2nc(C)cc2C)nc1NC1CCCCC1`?
Apaf-1 act: 41.7

What do the screens show for `CCOc1cc(/C=C2/C(=O)N(c3ccccc3)N=C2C)ccc1OC(=O)c1cccs1`?
Apaf-1 act: 69.4

How did CC(C)Cn1c(N)c(C(=O)NCC2CCCO2)c2nc3ccccc3nc21 (stereo unspecified) do in these assays?
Apaf-1 act: 65.0

Results for CCOC(=O)COc1ccc(S(=O)(=O)NCC2CCCO2)cc1 (stereo unspecified) ?
Apaf-1 act: -185.3*; Rh110 interf act: 0.2; Apaf-1 act conf: 8.3

Results for O=C(NC1=C(Nc2ccc(F)cc2)C(=O)c2ccccc2C1=O)c1ccc(Cl)cc1 ?
Apaf-1 act: 70.5

Results for C#CC(CC)(CC)NC(=O)/C=C/C(=O)O ?
Apaf-1 act: -565.9*; Rh110 interf act: 7.4; Apaf-1 act conf: 10.8

Results for COc1ccc(C(=O)c2c(C(F)(F)F)oc3c2C(=O)c2ccccc2C3=O)cc1OC ?
Apaf-1 act: 84.6

Results for Cc1ccc(C(=O)NC(=S)NNC(=O)c2cccc([N+](=O)[O-])c2)cc1 ?
Apaf-1 act: -116.0*; Rh110 interf act: 10.7; Apaf-1 act conf: 19.9

How did Cn1/c(=N/NC(=O)c2ccccc2F)sc2ccccc21 do in these assays?
Apaf-1 act: -71.6*; Rh110 interf act: 5.1; Apaf-1 act conf: 1.8

How did O=C(CCNC(=O)c1ccc(Cl)cc1)NCCCN1CCOCC1 do in these assays?
Apaf-1 act: 48.1

What do the screens show for `CCC(CO)Oc1cc(NCc2ccncc2)c2ncn(C(C)C)c2c1` (stereo unspecified)?
Apaf-1 act: 41.3

Results for CCC[C@@H](CN1CCC[C@H]1CN1C(N)=NC[C@H]1CC(C)C)N1C[C@@H](Cc2ccccc2)N(CCCC2CCCC2)C1=N ?
Apaf-1 act: 59.0

Results for OC1C(O)C(O)C(O)C(O)C1O (stereo unspecified) ?
Apaf-1 act: -0.7

What do the screens show for `O=C(COC(=O)c1ccc([N+](=O)[O-])s1)NNC(=O)c1ccccc1`?
Apaf-1 act: 40.9

How did Cc1ncc([N+](=O)[O-])n1CCN1C(=O)c2ccccc2C1=O do in these assays?
Apaf-1 act: -143.9*; Rh110 interf act: -2.9; Apaf-1 act conf: 9.2

How did Cc1cc2nc(SCC(=O)Nc3nonc3C)c3c(c2cc1C)CCCC3 do in these assays?
Apaf-1 act: -48.0*; Rh110 interf act: 5.4; Apaf-1 act conf: 15.7

How did Cc1ccc(S(=O)(=O)N2CCC(C(=O)OCC(=O)N(C)CC(=O)Nc3ccc(F)cc3)CC2)cc1C do in these assays?
Apaf-1 act: 51.6

Results for O=C(Nc1nc2c(Cl)cccc2s1)c1ccc([N+](=O)[O-])o1 ?
Apaf-1 act: -119.8*

How did CCOC(=O)C1CCN(C(=O)c2ccc3c(c2)NC(=O)/C(=C\c2cccc(C)c2)S3)CC1 do in these assays?
Apaf-1 act: 40.0

How did COc1ccc(NC(=O)CSc2nc3c(c(-c4cccs4)c2C#N)CN(C)CC3)cc1OC do in these assays?
Apaf-1 act: 66.9

How did COCc1cc(=O)[nH]c(Sc2c(-c3ccccc3)c3ccc(Cl)cc3[nH]c2=O)n1 do in these assays?
Apaf-1 act: -49.5*; Rh110 interf act: 10.1; Apaf-1 act conf: 10.9

How did CCN1CCCC1CNC(=O)c1cc2c(-c3ccc(Cl)cc3)nn(C)c2s1 (stereo unspecified) do in these assays?
Apaf-1 act: 49.2

How did Cc1ccc(S(=O)(=O)NC(=O)Nc2ccccc2)cc1 do in these assays?
Apaf-1 act: -528.6*; Rh110 interf act: 1.9; Apaf-1 act conf: 7.8

How did CCC1CCc2sc(C(=O)NCC(c3ccccc3OC)N3CCCC3)cc2C1 (stereo unspecified) do in these assays?
Apaf-1 act: 49.3

How did Cc1ccc(S(=O)(=O)N(C)C)cc1NC(=O)c1ccccc1SCC(=O)N1CCCC1 do in these assays?
Apaf-1 act: 41.5
